Laboratory results: ChEMBL document CHEMBL3425510, “Discovery of bisamide-heterocycles as inhibitors of scavenger receptor BI (SR-BI)-mediated lipid uptake” (Bioorg Med Chem Lett, 2015)
≈ marks a conversion by molar mass, not a printed value. Calls of active or inactive are those of the source. No cut-off for these calls is given here.

Columns and labels:
[1] = target: T1, Scavenger receptor class B member 1 (Mus musculus, UniProt Q61009); test: Inhibition of mouse SR-BI isoform 1 expressed in CHO cells assessed as reduction in transfer of fluorescent lipid DiI from human HDL particles into cells by fluorescence assay; assay type: cell-based
T1 sequence (Q61009 whole entry): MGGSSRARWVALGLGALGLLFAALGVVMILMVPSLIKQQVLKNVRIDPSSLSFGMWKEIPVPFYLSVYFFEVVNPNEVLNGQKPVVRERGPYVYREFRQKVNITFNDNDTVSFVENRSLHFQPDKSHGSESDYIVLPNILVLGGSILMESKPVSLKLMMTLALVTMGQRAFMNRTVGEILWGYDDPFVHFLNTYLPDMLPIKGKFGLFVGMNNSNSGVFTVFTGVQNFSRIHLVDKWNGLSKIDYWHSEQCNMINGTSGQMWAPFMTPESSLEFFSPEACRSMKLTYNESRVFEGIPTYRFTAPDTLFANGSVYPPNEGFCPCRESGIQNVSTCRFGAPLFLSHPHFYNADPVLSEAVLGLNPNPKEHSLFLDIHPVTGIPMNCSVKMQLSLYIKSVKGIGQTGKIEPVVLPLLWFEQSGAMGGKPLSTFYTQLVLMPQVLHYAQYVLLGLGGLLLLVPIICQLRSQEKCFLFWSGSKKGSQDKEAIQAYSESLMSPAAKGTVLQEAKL
Procedure, shortened: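 ldlA[mSR-BI] cells (CHO, lacking LDL receptor, overexpressing mouse SR-BI), 10,000 per well, plated overnight in F12K/5% FCS. Medium swapped to Ham's F12/0.5% fatty acid-free BSA/25 mM HEPES pH 7.4 with DiI-HDL at 10 μg protein/ml final. Compound pinned in, 3 h at 37 °C, then two PBS (+Ca/Mg) washes. Bottom-read fluorescence; normalized to DMSO and 1 μM BLT-1.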

[2] = Aqueous solubility in PBS buffer with 1% DMSO at 100 uM incubated for 24 hrs by UPLC-MS method; assay type: physicochemical
Procedure, shortened: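 Duplicate samples at 100 μM in PBS pH 7.4 with 1% DMSO, plus matching samples in 100% DMSO. Shaken 250 rpm for 24 h at room temperature. Quantified by UPLC-MS with SIR detection on a single quadrupole; PBS response fitted to a two-point calibration made from the DMSO samples.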

CHO [3] = test: Cytotoxicity against CHO cells after 24 hrs; assay type: cell-based, Cricetulus griseus; conditions: chinese hamster
[4] = Stability in mouse liver microsomes assessed as compound remaining at 1 uM in presence of NADPH at 37 degC after 1 hr by UHPLC-MS method; assay type: ADME; conditions: read-out: Stability
Procedure, shortened: (§1)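 Liver microsomes (human or mouse) in PBS pH 7.4, final 1 μM compound, 0.3 mg/mL microsomes, 0.5 mM NADPH, 1% DMSO. Run in duplicate at 37 °C with 250 rpm shaking. Sampled at 0 and 1 h.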

[5] = Stability in mouse plasma assessed as compound remaining at 5 uM after 5 hrs at 37 degC by UPLC-MS method; assay type: ADME, cell-free; conditions: read-out: Stability
Procedure, shortened: (§2)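 Plasma (human or mouse) diluted 50/50 with PBS pH 7.4, compound at 5 μM (0.95% acetonitrile, 0.05% DMSO). Run in duplicate, shaken 250 rpm at 37 °C. Sampled at 0 and 5 h; analysed by UPLC-MS with SIR detection.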

[6] = Stability in human liver microsomes assessed as compound remaining at 1 uM in presence of NADPH at 37 degC after 1 hr by UHPLC-MS method; assay type: ADME; conditions: read-out: Stability; procedure, shortened: as §1
[7] = target: T1, Scavenger receptor class B member 1; test: Inhibition of mouse SR-BI isoform 1 expressed in CHO cells assessed as increase in binding of Alexa-488-labeled HDL particles to cells; assay type: cell-based
Procedure, shortened: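 ldlA[mSR-BI] cells (LDL receptor-deficient CHO overexpressing mouse SR-BI), 10,000/well in Ham's F12K/5% FCS, grown overnight. Medium swapped for Ham's F12/0.5% fatty acid-free BSA/25 mM HEPES pH 7.4 containing 10 ug/mL Alexa 488-HDL (dye bound covalently to apolipoprotein). Compounds pinned in, 1 uM BLT-1 as positive control, 3 h at 37°C. Cells washed twice with PBS (+Ca/Mg), bottom-read fluorescence, normalised to DMSO and BLT-1 wells.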

[8] = Stability in human plasma assessed as compound remaining at 5 uM after 5 hrs at 37 degC by UPLC-MS method; assay type: ADME, cell-free; conditions: read-out: Stability; procedure, shortened: as §2
CHO [9] = test: Inhibition of general receptor-mediated endocytosis in SR-BI isoform 1 expressing CHO cells assessed as effect on endocytosis of Alexa-594-labeled transferrin up to 35 uM; assay type: functional, cell-based; conditions: Cricetulus griseus

SMILES | IC50 [1] | other results
COc1cccc(-c2nnn(CC(=O)N(C3CCCCC3)C(C)C(=O)NC3CCCC3)n2)c1 (stereo not drawn) | 0.18 µM | –
COc1ccc(-c2nnn(CC(=O)N(CC3CCCCC3)C(C)C(=O)NC3CCCC3)n2)cc1OC (stereo not drawn) | 1.6 µM | –
CC(C(=O)NC1CCCC1)N(C(=O)Cn1nnc(-c2ccc3c(c2)OC(F)(F)O3)n1)C1CCCCC1 (stereo not drawn) | 0.23 µM | –
COc1ccc(-c2nc(CC(=O)N(C3CCCCC3)C(C)C(=O)NC3CCCC3)cs2)cc1OC (stereo not drawn) | 6.3 µM | –
CC(C(=O)NC1CCCC1)N(C(=O)Cn1nnc(-c2ccc(F)cc2)n1)C1CCCCC1 (stereo not drawn) | 0.13 µM | –
Cc1ccc(-c2nnn(CC(=O)N(C3CCCCC3)C(C)C(=O)NC3CCCC3)n2)cc1 (stereo not drawn) | 0.49 µM | –
COc1ccc(-c2nnn(CC(=O)N(C3CCCCC3)C(C)C(=O)NC3CC3)n2)cc1OC (stereo not drawn) | 0.42 µM | –
COc1ccc(-c2nnn(CC(=O)N(C)C(C)C(=O)NC3CCCC3)n2)cc1OC (stereo not drawn) | 19 µM | –
CC(C(=O)NC1CCCC1)N(C(=O)Cn1nnc(-c2cccc(F)c2)n1)C1CCCCC1 (stereo not drawn) | 0.38 µM | –
COc1ccc(-c2nnn(CC(=O)N(C3CCCCC3)C(C)C(=O)N3CCCCC3)n2)cc1OC (stereo not drawn) | 7.1 µM | –
COc1ccc(-c2cc(CC(=O)N(C3CCCCC3)C(C)C(=O)NC3CCCC3)no2)cc1OC (stereo not drawn) | 0.023 µM | –
CC(C(=O)NC1CCCC1)N(C(=O)Cn1nnc(-c2ccc3c(c2)OCO3)n1)C1CCOCC1 (stereo not drawn) | 0.84 µM | –
CC(C(=O)NC1CCCC1)N(C(=O)Cn1nnc(-c2ccccc2Cl)n1)C1CCCCC1 (stereo not drawn) | 3.8 µM | –
CC(C(=O)NC1CCCC1)N(C(=O)Cn1nnc(-c2ccc3c(c2)OCO3)n1)C1CCCCC1 (stereo not drawn) | 0.027 µM | –
CC(C(=O)NC1CCCC1)N(C(=O)Cn1nnc(-c2ccc(Cl)cc2)n1)C1CCCCC1 (stereo not drawn) | 0.17 µM | –
CC(C(=O)NC1CCCC1)N(C(=O)Cn1nnc(-c2ccccc2)n1)C1CCCCC1 (stereo not drawn) | 0.37 µM | –
COc1ccc(-c2nnn(CC(=O)N(C3CCCCC3)C(C)(C)C(=O)NC3CCCC3)n2)cc1OC | 19 µM | –

SMILES | IC50 [1] | other results
COCC(=O)N1CCc2cc(-c3csc(NC(=O)c4cc(OC)cc(OC)c4)n3)ccc21 | – | solubility kinetic at 24 h, 100 µM [2]: 0.57 µM (≈ 0.259 µg/mL)
COc1ccc(-c2nnn(CC(=O)N(C3CCCCC3)C(C)C(=O)NC(C)(C)C)n2)cc1OC (stereo not drawn) | 17 µM | –
COc1ccc(-c2nc(CC(=O)N(C3CCCCC3)C(C)C(=O)NC3CCCC3)co2)cc1OC (stereo not drawn) | 0.13 µM | –
O=C(CN(C(=O)Cn1nnc(-c2ccc3c(c2)OCO3)n1)C1CCCCC1)NC1CCCC1 | 0.026 µM | –
COc1ccc(-c2nnn(CC(=O)N(C3CCCCC3)C(C)C(=O)NC3CCCC3)n2)cc1OC (stereo not drawn) | 0.055 µM | solubility kinetic at 24 h, 100 µM [2]: 114 µM (≈ 55.2 µg/mL); Activity (CHO [3]): Non-toxic
COc1ccc(-c2nnn(CC(=O)N(C3CCCCC3)C(C(=O)NC3CCCC3)C(C)C)n2)cc1OC (stereo not drawn) | > 25 µM | –
COc1ccc(-c2nnn(CC(=O)N(C3CCCCC3)C(C)C(=O)NC3CCCCC3)n2)cc1OC (stereo not drawn) | 0.2 µM | –
COc1ccc(-c2nnn(CC(=O)N(C3CCCCC3)C(C)C(=O)N(C)C3CCCC3)n2)cc1OC (stereo not drawn) | 1.6 µM | –
CC(C(=O)NC1CCCC1)N(C(=O)Cn1nnc(-c2ccccc2F)n1)C1CCCCC1 (stereo not drawn) | 0.62 µM | –
COc1ccc(-c2nnn(CC(=O)N(C3CCN(C)CC3)C(C)C(=O)NC3CCCC3)n2)cc1OC (stereo not drawn) | > 25 µM | –
COc1ccc(-c2nnn(CC(=O)N(C3CC3)C(C)C(=O)NC3CCCC3)n2)cc1OC (stereo not drawn) | 7.5 µM | –
COc1ccc(-c2nnn(CC(=O)N(C3CCCCC3)C(C)C(=O)NC(C)C)n2)cc1OC (stereo not drawn) | 0.81 µM | –
COc1ccc(-c2nnn(CC(=O)N(C3CCCC3)C(C)C(=O)NC3CCCC3)n2)cc1OC (stereo not drawn) | 0.11 µM | –
CC(C(=O)NC1CCCC1)N(C(=O)Cn1nnc(-c2ccc(Cl)c(Cl)c2)n1)C1CCCCC1 (stereo not drawn) | 0.18 µM | –
CC(C(=O)NC1CCCC1)N(C(=O)Cc1ccccc1)C1CCCCC1 (stereo not drawn) | 37 µM | –
COc1ccccc1-c1nnn(CC(=O)N(C2CCCCC2)C(C)C(=O)NC2CCCC2)n1 (stereo not drawn) | > 25 µM | –
C[C@H](C(=O)NC1CCCC1)N(C(=O)Cn1nnc(-c2ccc3c(c2)OCO3)n1)C1CCCCC1 | 0.017 µM | solubility kinetic at 24 h, 100 µM [2]: 28 µM (≈ 13.1 µg/mL); remaining at 1 h, 1 µM [4]: < 1%; remaining at 5 h, 5 µM [5]: > 99%; remaining at 1 h, 1 µM [6]: < 1%; EC50 [7]: 0.27 µM; remaining at 5 h, 5 µM [8]: > 99%; inhibition (CHO [9]): inactive
